# How the values were obtained:
# Homo sapiens = species: Homo sapiens; assay: Selectivity index, ratio of Ki for human CB1 receptor to KI for human CB2 receptor
# Cannabinoid receptor 1 = Cannabinoid receptor 1 (Homo sapiens, UniProt P21554); assay: biochemical; format: cell-based, CHO
# Cannabinoid receptor 2 [1] = molecular target: T1, Cannabinoid receptor 2 (Homo sapiens, UniProt P34972); assay: Inverse agonist activity at human CB2 receptor expressed in CHO cells assessed as increase in forskolin-induced cAMP accumulation incubated for 45 mins by TR-FRET method based LANCE cAMP assay; format: functional, cell-based
# Cannabinoid receptor 2 [2] = molecular target: T1, Cannabinoid receptor 2; assay: Displacement of [3H]CP55940 from human CB2 receptor expressed in CHO cells incubated for 1 hr; format: cell-based
# PBMC = assay: Toxicity against human PBMC assessed effect on cell viability at 1 to 10 uM incubated for 72 hrs by trypan blue dye exclusion method; format: cell-based
# How it was run: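 PBMC from healthy medication-free donors, isolated on Ficoll-Hypaque, washed in ice-cold PBS. Cells held in medium with 10% inactivated FBS and 2 mM glutamine (5×10^5/mL; legend 10^5 cells/well). Compounds come from a 50 mM DMSO stock, final DMSO 0.02%, exposure 72 h. Viability read by trypan blue exclusion; three assays, mean ± SD.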
# Bone marrow cell [3] = assay: Inhibition of osteoclastogenesis in human mononuclear bone marrow cells incubated for 3 weeks at 37 degC by osteoclast formation assay; format: functional, cell-based
# How it was run: (§1)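 Nonadherent human marrow mononuclear cells from healthy donors, 2×10^5 per well, in MEM with 20% horse serum, 10 ng/mL M-CSF and 25 ng/mL RANKL (legend states RANKL 50 ng/mL). Compounds present throughout, with drug-containing half-medium changes twice weekly; 3 weeks at 37 °C, 5% CO2. 23c6 antibody stain; 23c6+ cells with ≥3 nuclei counted; triplicate, mean ± SD.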
# Bone marrow cell [4] = assay: Inhibition of osteoclastogenesis in human mononuclear bone marrow cells at 10 uM incubated for 3 weeks at 37 degC by osteoclast formation assay; format: functional; settings: 504 h; how it was run: as §1
# Bone marrow cell [5] = assay: Inhibition of osteoclastogenesis in human mononuclear bone marrow cells at 1 uM incubated for 3 weeks at 37 degC by osteoclast formation assay; format: functional; settings: 504 h; how it was run: as §1
# Bone marrow cell [6] = assay: Inhibition of osteoclastogenesis in human mononuclear bone marrow cells at 0.1 uM incubated for 3 weeks at 37 degC by osteoclast formation assay; format: functional; settings: 504 h; how it was run: as §1
# Cannabinoid receptor 1, sequence (P21554 whole entry): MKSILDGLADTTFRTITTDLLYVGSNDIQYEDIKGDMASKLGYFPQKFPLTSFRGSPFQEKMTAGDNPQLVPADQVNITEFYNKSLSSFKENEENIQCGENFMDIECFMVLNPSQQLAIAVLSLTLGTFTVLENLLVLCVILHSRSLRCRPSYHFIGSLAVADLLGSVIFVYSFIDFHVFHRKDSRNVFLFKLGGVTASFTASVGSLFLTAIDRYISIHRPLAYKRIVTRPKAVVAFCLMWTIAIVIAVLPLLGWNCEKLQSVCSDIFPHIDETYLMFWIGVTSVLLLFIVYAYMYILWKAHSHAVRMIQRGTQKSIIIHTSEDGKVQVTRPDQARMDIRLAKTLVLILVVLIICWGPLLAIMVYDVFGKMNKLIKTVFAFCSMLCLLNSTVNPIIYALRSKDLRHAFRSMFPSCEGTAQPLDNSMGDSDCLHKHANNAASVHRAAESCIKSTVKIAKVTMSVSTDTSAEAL
# T1 sequence (P34972 whole entry): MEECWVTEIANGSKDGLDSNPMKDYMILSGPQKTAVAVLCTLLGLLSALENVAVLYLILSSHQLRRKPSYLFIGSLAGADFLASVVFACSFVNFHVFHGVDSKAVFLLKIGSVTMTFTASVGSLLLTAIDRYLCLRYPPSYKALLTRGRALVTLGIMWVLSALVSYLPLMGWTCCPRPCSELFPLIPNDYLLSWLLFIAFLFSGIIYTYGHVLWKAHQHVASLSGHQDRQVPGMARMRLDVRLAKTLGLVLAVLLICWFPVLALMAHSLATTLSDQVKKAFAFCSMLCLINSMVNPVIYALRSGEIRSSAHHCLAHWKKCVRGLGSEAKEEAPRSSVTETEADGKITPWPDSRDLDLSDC
SMILES,Ratio Ki (Homo sapiens),Ki (Cannabinoid receptor 1),Ki (Cannabinoid receptor 2 [2]),other results
O=C(Cc1ccccc1)NC(NC(=O)Cc1ccccc1)c1ccc(C(F)(F)F)cc1,> 34,> 20 µM,–,–
CCCN(CCC)c1ccc(C(NC(=O)Cc2ccccc2)NC(=O)Cc2ccccc2)cc1,–,> 20 µM,0.022 µM,EC50 (Cannabinoid receptor 2 [1]): 0.0283 µM
CCCCN(CCCC)c1ccc(C(NC(=O)Cc2ccccc2)NC(=O)Cc2ccccc2)cc1,> 90,> 20 µM,–,–
O=C(Cc1ccc(Cl)cc1)NC(NC(=O)Cc1ccc(Cl)cc1)c1ccc(Cl)cc1,> 130,> 20 µM,–,–
COc1ccc(C(NC(=O)Cc2ccc(Cl)cc2)NC(=O)Cc2ccc(Cl)cc2)cc1,> 65,> 20 µM,–,–
O=C(Cc1ccc(Cl)cc1)NC(NC(=O)Cc1ccc(Cl)cc1)c1ccc(F)cc1,–,–,> 20 µM,–
CC(C)c1ccc(C(NC(=O)Cc2ccccc2)NC(=O)Cc2ccccc2)cc1,–,> 20 µM,–,Activity (PBMC): Non-toxic; inhibition (Bone marrow cell [3]): Dose-dependent effect; EC50 (Cannabinoid receptor 2 [1]): 0.00411 µM
O=C(Cc1ccccc1)NC(NC(=O)Cc1ccccc1)c1ccc(N(Cc2ccccc2)Cc2ccccc2)cc1,> 99,> 20 µM,0.203 µM,–
O=C(Cc1ccccc1)NC(NC(=O)Cc1ccccc1)c1ccc(N2CCCC2)cc1,> 281,> 20 µM,0.071 µM,EC50 (Cannabinoid receptor 2 [1]): 0.0171 µM
O=C(Cc1ccc(C(F)(F)F)cc1)NC(NC(=O)Cc1ccc(C(F)(F)F)cc1)c1ccccc1,–,–,> 20 µM,–
Nc1ccc(C(NC(=O)Cc2ccccc2)NC(=O)Cc2ccccc2)cc1,–,–,12.6 µM,–
O=C(Cc1ccc(C(F)(F)F)cc1)NC(NC(=O)Cc1ccc(C(F)(F)F)cc1)c1ccc(Cl)cc1,–,–,> 20 µM,–
O=C(Cc1ccccc1)NC(NC(=O)Cc1ccccc1)c1ccc([N+](=O)[O-])cc1,–,–,> 20 µM,–
Cc1ccc(C(NC(=O)Cc2ccc(Cl)cc2)NC(=O)Cc2ccc(Cl)cc2)cc1,> 43,> 20 µM,–,–
O=C(Cc1ccccc1)NC(Cc1ccccc1)NC(=O)Cc1ccccc1,–,> 20 µM,> 20 µM,–
O=C(Cc1ccc(Cl)cc1)NC(NC(=O)Cc1ccc(Cl)cc1)c1ccc([N+](=O)[O-])cc1,–,–,> 20 µM,–
CCCCC(=O)NC(NC(=O)CCCC)c1ccc(N(CC)CC)cc1,> 109,> 20 µM,–,–
O=C(Cc1ccc(C(F)(F)F)cc1)NC(NC(=O)Cc1ccc(C(F)(F)F)cc1)c1ccc(F)cc1,–,–,> 20 µM,–
CCCCCCCCCC(=O)NC(NC(=O)CCCCCCCCC)c1ccc(N(CC)CC)cc1,–,> 20 µM,–,–
O=C(Cc1ccc(Cl)cc1)NC(NC(=O)Cc1ccc(Cl)cc1)c1ccccc1,–,–,> 20 µM,–
Cc1ccc(C(NC(=O)Cc2ccc(C(F)(F)F)cc2)NC(=O)Cc2ccc(C(F)(F)F)cc2)cc1,–,–,> 20 µM,–
O=C(Cc1ccc(C(F)(F)F)cc1)NC(NC(=O)Cc1ccc(C(F)(F)F)cc1)c1ccc(C(F)(F)F)cc1,–,–,> 20 µM,–

SMILES,Ratio Ki (Homo sapiens),Ki (Cannabinoid receptor 1),Ki (Cannabinoid receptor 2 [2]),other results
O=C(Cc1ccccc1)NC(CCc1ccccc1)NC(=O)Cc1ccccc1,–,> 20 µM,–,–
Cc1ccc(Cn2nc(C(=O)N[C@@H]3C(C)(C)[C@@H]4CC[C@@]3(C)C4)cc2-c2ccc(Cl)c(C)c2)cc1 [SR-144528],–,–,–,Activity (PBMC): Non-toxic
COc1ccc(C(NC(=O)Cc2ccc(C(F)(F)F)cc2)NC(=O)Cc2ccc(C(F)(F)F)cc2)cc1,–,–,> 20 µM,–
O=C(Cc1ccccc1)NC(/C=C/c1ccccc1)NC(=O)Cc1ccccc1,–,> 20 µM,–,–
CCN(CC)c1ccc(C(NC(=O)CCc2ccccc2)NC(=O)CCc2ccccc2)cc1,–,> 20 µM,0.213 µM,–
CCN(CC)c1ccc(C(NC(=O)/C=C/c2ccccc2)NC(=O)/C=C/c2ccccc2)cc1,> 119,> 20 µM,0.167 µM,–
O=C(Cc1ccccc1)NC(NC(=O)Cc1ccccc1)c1ccc(N2CCCCC2)cc1,> 34,> 20 µM,–,–
CCN(CC)c1ccc(C(NC(=O)c2ccccc2)NC(=O)c2ccccc2)cc1,> 29,> 20 µM,–,–
O=C(Cc1ccc(C(F)(F)F)cc1)NC(NC(=O)Cc1ccc(C(F)(F)F)cc1)c1ccccc1F,–,–,> 20 µM,–
CCN(CC)c1ccc(C(NC(=O)C(C)C)NC(=O)C(C)C)cc1,–,> 20 µM,–,–
CN(C)c1ccc(C(NC(=O)Cc2ccccc2)NC(=O)Cc2ccccc2)cc1,> 26,> 20 µM,–,Activity (PBMC): Non-toxic; inhibition (Bone marrow cell [3]): Dose-dependent effect; EC50 (Cannabinoid receptor 2 [1]): 0.159 µM
CCCCCC(=O)NC(NC(=O)CCCCC)c1ccc(N(CC)CC)cc1,> 800,> 20 µM,–,EC50 (Cannabinoid receptor 2 [1]): 0.0134 µM
Cc1ccc(Cn2nc(C(=O)NC3C4(C)CCC(C4)C3(C)C)cc2-c2ccc(Cl)c(C)c2)cc1 (centres undefined),–,–,–,inhibition (Bone marrow cell [3]): Dose-dependent effect
COc1ccc(C(NC(=O)Cc2ccccc2)NC(=O)Cc2ccccc2)cc1,> 26,> 20 µM,–,–
CCN(CC)c1ccc(C(NC(=O)C(C)(C)C)NC(=O)C(C)(C)C)cc1,–,> 20 µM,–,–
CCN(CC)c1ccc(C(NC(=O)Cc2ccccc2)NC(=O)Cc2ccccc2)cc1,> 313,> 20 µM,–,Activity (PBMC): Non-toxic; inhibition at 10 µM (Bone marrow cell [4]): 84%; inhibition at 1 µM (Bone marrow cell [5]): 79%; inhibition at 0.1 µM (Bone marrow cell [6]): 72%; inhibition (Bone marrow cell [3]): Dose-dependent effect; EC50 (Cannabinoid receptor 2 [1]): 0.00573 µM
CCCCCCCC(=O)NC(NC(=O)CCCCCCC)c1ccc(N(CC)CC)cc1,> 136,> 20 µM,–,–
O=C(Cc1ccc(Cl)cc1)NC(NC(=O)Cc1ccc(Cl)cc1)c1ccc(C(F)(F)F)cc1,> 198,> 20 µM,–,–
O=C(Cc1ccc(Cl)cc1)NC(NC(=O)Cc1ccc(Cl)cc1)c1ccccc1C(F)(F)F,> 127,> 20 µM,–,–
CC(C)Oc1ccc(C(NC(=O)Cc2ccccc2)NC(=O)Cc2ccccc2)cc1,–,> 20 µM,–,Activity (PBMC): Non-toxic; inhibition (Bone marrow cell [3]): Dose-dependent effect
CCCCCC(NC(=O)Cc1ccccc1)NC(=O)Cc1ccccc1,–,> 20 µM,–,–
